Many of the other results were omitted from the sample, so hits are more common in it than they were.
IDH1 R132H inh: blocks human IDH1 R132H reductase activity. AID 624101. 70,000 tested, 0.18% active. inhibition, % at 10 µM. diaphorase/resazurin fluorescence, 60 min. O75874; in the data active = inhibition above about 34%; inconclusive = no clear call, values can overlap the other calls; inactive = below about 11%
Target sequence (O75874 whole entry R132H): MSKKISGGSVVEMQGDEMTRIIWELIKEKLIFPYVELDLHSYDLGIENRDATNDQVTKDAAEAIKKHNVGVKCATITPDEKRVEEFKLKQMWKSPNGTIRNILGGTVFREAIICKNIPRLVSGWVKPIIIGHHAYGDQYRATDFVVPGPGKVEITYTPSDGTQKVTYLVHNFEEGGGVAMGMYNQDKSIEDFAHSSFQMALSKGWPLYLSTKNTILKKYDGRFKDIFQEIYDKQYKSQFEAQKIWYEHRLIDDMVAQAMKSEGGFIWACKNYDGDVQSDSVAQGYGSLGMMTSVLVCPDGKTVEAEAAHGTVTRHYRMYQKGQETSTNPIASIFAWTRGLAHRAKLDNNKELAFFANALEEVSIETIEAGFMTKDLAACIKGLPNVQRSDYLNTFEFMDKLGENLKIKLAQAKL
KDM4C inh: KDM4C (human) demethylase inhibition; Q9H3R0; GST-KDM4C 2-372, H3K9me3 peptide, LANCE TR-FRET; inhibition, % at 12.5 µM; 96,000 tested, 0.15% active; AID 720574;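 active = mean replicate inhibition above about 25%, with at least 55% of replicates also reaching it, limit read from the data, passing the limit was not always enough; inconclusive = only one of those two conditions met; inactive = neither condition met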
Target sequence (Q9H3R0 2-372 limits assumed): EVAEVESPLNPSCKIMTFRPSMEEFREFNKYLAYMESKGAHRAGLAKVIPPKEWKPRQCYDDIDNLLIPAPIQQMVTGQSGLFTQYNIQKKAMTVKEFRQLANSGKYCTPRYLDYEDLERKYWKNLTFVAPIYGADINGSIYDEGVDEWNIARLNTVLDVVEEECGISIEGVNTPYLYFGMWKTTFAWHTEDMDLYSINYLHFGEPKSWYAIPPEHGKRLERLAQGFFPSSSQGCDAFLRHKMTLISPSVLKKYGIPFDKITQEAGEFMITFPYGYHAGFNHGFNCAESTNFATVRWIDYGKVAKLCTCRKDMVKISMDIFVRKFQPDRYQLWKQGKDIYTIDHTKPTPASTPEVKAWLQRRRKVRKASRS
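Test system – GST-tagged GASC-1 (JMJD2C) catalytic fragment, aa 2-372 · Medium – HEPES buffer, pH 7.5, plus ascorbate · Reagent – H3K9me3 peptide with Fe(II)/2OG · Compound – one test concentration per compound · Timing – 30 min reaction, 60 min detection, RT · Technique – TR-FRET with Eu antibody and ULight streptavidin, EDTA stop · Read-out basis – inhibition from TR-FRET ratio decrease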
T cruzi growth-1: blocks T. cruzi growth in NIH3T3 culture; T. cruzi beta-gal in NIH3T3, GalScreen luminescence, 90 h; inhibition, % at 8.34 µM; 77,000 tested, 5.9% active; AID 624255;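 active = mean inhibition above about 93%, with at least 55% of replicates each passing it, limit read from the data, passing the limit was not always enough; inconclusive = only one of those two conditions holds; inactive = neither condition holds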
T cruzi growth-2: blocks T. cruzi growth in NIH3T3 host cells; shares compounds with T cruzi growth-1; T. cruzi beta-gal in NIH3T3, GalScreen luminescence, 90 h; inhibition, % at 8.35 µM; 5,600 tested, 72% active; AID 651739;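 active = mean replicate inhibition above about 95% and at least 55% of replicates individually reaching it, limit read from the data; inconclusive = only one of the two criteria is met; inactive = neither criterion is met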
T cruzi growth-3: inhibitors of T. cruzi proliferation | inhibition, % at 2.09 µM | shares compounds with T cruzi growth-1 | 5,600 tested, 21% active | T. cruzi beta-gal in NIH3T3, GalScreen luminescence, 90 h;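 active = mean inhibition above about 95%, with at least 55% of replicates also reaching it, limit read from the data; inconclusive = meets just one of the two conditions; inactive = meets neither condition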
3T3 cytotox: kills mouse NIH/3T3 fibroblasts; shares compounds with T cruzi growth-1; NIH/3T3 viability, CellTiter-Glo ATP luminescence, 90 h; cytotoxicity (signal decrease), % at 8.35 µM; 5,600 tested, 14% active;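 active = mean signal decrease across replicates above about 35% based on untreated-well scatter, with enough replicates individually passing, limit read from the data; inconclusive = no rule stated though some were filed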
3T3 cytotox 2: NIH/3T3 (mouse) viability loss. shares compounds with T cruzi growth-1. NIH/3T3 viability, CellTiter-Glo ATP luminescence, 90 h. inhibition, % at 24.9 µM. 5,600 tested, 56% active. AID 651744;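 active = mean loss of cell viability signal at or above a set limit, and enough replicates individually reaching it; inconclusive = meets only the mean limit or only the replicate share; inactive = meets neither condition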
Of the large screens only hits and unclear results are named; the others gave an inactive call (follow-up assays come after a bar, where shown).

C[C@@H]1CCCCO[C@@H](CN(C)S(=O)(=O)c2ccc(Cl)cc2)[C@@H](C)CN([C@@H](C)CO)C(=O)c2cc(NS(=O)(=O)c3ccc(Cl)cc3)ccc2O1	none (no result: IDH1 R132H inh)
C/C=C/c1ccc([C@@H]2[C@@H](CN(CC)C(=O)CC)N(C(=O)C3CCC3)[C@H]2CO)cc1	none (no result: IDH1 R132H inh)
Cc1ccc(O)c(NC(=O)CCCOc2ccc(Cl)cc2Cl)c1	none (no result: KDM4C inh, T cruzi growth-1)
O=C(N/N=C/C(Br)=C/c1ccccc1)c1ccccc1O	none (no result: KDM4C inh, T cruzi growth-1)
CC(=O)N(C)C[C@H]1Oc2cc(C#CC3CCCC3)ccc2S(=O)(=O)N([C@H](C)CO)C[C@H]1C	T cruzi growth-1 102 (no result: IDH1 R132H inh) | T cruzi growth-2 96 | T cruzi growth-3 inactive | 3T3 cytotox inactive | 3T3 cytotox 2 62
C[C@@H]1CCCCO[C@@H](CN(C)C(=O)NC2CCCCC2)[C@H](C)CN([C@@H](C)CO)C(=O)c2cc(NC(=O)c3ccccc3)ccc2O1	none (no result: IDH1 R132H inh)
O=C(C[C@@H]1CC[C@@H]2[C@H](COC[C@@H](O)CN2S(=O)(=O)c2ccccc2)O1)Nc1ccc(-c2ccccc2)cc1	T cruzi growth-1 103.7 (no result: IDH1 R132H inh) | T cruzi growth-2 117.0 | T cruzi growth-3 inactive | 3T3 cytotox inactive | 3T3 cytotox 2 inactive
C[C@@H]1CN([C@H](C)CO)C(=O)Cc2cc(NC(=O)C3CC3)ccc2O[C@H]1CN(C)Cc1ccc(C(F)(F)F)cc1	none
C[C@@H]1CN([C@@H](C)CO)C(=O)c2cccc(NC(=O)Nc3ccc(F)cc3)c2O[C@@H]1CN(C)Cc1ccc(Oc2ccccc2)cc1	none (no result: IDH1 R132H inh)
COc1cccc(C#Cc2ccc3c(c2)O[C@@H](CN(C)C(C)=O)[C@H](C)CN([C@@H](C)CO)S3(=O)=O)c1	T cruzi growth-1 inconclusive | T cruzi growth-2 107 | T cruzi growth-3 inactive | 3T3 cytotox inconclusive | 3T3 cytotox 2 35
C[C@H](NC(=O)[C@H]1[C@H](CO)[C@H]2Cn3c(ccc(-c4ccccc4F)c3=O)[C@@H]1N2)c1ccccc1	none (no result: IDH1 R132H inh)
CC(C)CC#Cc1ccc2c(c1)O[C@H](CN(C)C(=O)C1CCOCC1)[C@@H](C)CN([C@H](C)CO)S2(=O)=O	none
Cc1ccc(S(=O)(=O)Nc2cccc3c2O[C@H](CN(C)S(=O)(=O)c2ccc(F)cc2)[C@@H](C)CN([C@@H](C)CO)C3=O)cc1	none
C[C@H](CO)N1C[C@H](C)[C@H](CN(C)Cc2ccncc2)Oc2ccc(NC(=O)Cn3cnnn3)cc2C1=O	none
COc1ccc(NC(=O)Nc2ccc3c(c2)C(=O)N([C@H](C)CO)C[C@H](C)[C@@H](CN(C)CC2CCCCC2)OCCCC[C@H](C)O3)cc1	T cruzi growth-1 96 (no result: IDH1 R132H inh) | T cruzi growth-2 105 | T cruzi growth-3 112 | 3T3 cytotox inactive | 3T3 cytotox 2 105
O=C([C@H]1[C@H](CO)[C@H]2Cn3c(ccc(/C=C/c4ccccc4)c3=O)[C@H]2N1CC1CC1)N1CCCCC1	none (no result: IDH1 R132H inh)
CN(C)C(=O)C[C@H]1CC[C@H]2[C@@H](COC[C@H](O)CN2CC2CCOCC2)O1	none (no result: IDH1 R132H inh)
C[C@H](CO)N1C[C@H](C)[C@H](CN(C)C(=O)Nc2ccc3c(c2)OCO3)Oc2ncc(-c3cc4ccccc4o3)cc2C1=O	none (no result: T cruzi growth-1)
C[C@@H]1CCCCO[C@@H](CN(C)S(=O)(=O)c2ccccc2)[C@@H](C)CN([C@@H](C)CO)C(=O)c2cc(NS(=O)(=O)c3ccccc3)ccc2O1	none
C[C@H]1CN([C@@H](C)CO)C(=O)c2cc(NC(=O)Nc3ccc4c(c3)OCO4)ccc2O[C@H]1CN(C)Cc1ccc(Cl)c(Cl)c1	none (no result: IDH1 R132H inh)
CCCN(C)C[C@@H]1Oc2cc(C#Cc3ccc(F)cc3)ccc2S(=O)(=O)N([C@@H](C)CO)C[C@H]1C	T cruzi growth-1 94 | T cruzi growth-2 105 | T cruzi growth-3 inactive | 3T3 cytotox inactive | 3T3 cytotox 2 106
Cc1ccc(-c2ccc([C@H]3[C@@H](CO)N4CCCCN(C(=O)Nc5ccccc5)C[C@H]34)cc2)cc1	none (no result: IDH1 R132H inh)
CN(C)C(=O)c1ccc(-c2ccc([C@@H]3[C@@H](C#N)N(C(=O)C4CC4)[C@H]3CO)cc2)cc1	T cruzi growth-1 104 (no result: IDH1 R132H inh) | T cruzi growth-2 99 | T cruzi growth-3 inconclusive | 3T3 cytotox inactive | 3T3 cytotox 2 63
CN(C)CC#Cc1ccc([C@@H]2[C@@H](CO)N3CCCCN(C(=O)Nc4cc(F)ccc4F)C[C@@H]23)cc1	T cruzi growth-1 106.4 (no result: IDH1 R132H inh) | T cruzi growth-2 101.1 | T cruzi growth-3 inactive | 3T3 cytotox inactive | 3T3 cytotox 2 45.3
C[C@@H]1CN([C@H](C)CO)C(=O)c2cc(NS(=O)(=O)c3cccs3)ccc2O[C@@H](C)CCCCO[C@H]1CN(C)Cc1ccc(C(=O)O)cc1	none (no result: T cruzi growth-1)
C[C@@H]1CN([C@H](C)CO)C(=O)Cc2cc(NS(=O)(=O)c3cccs3)ccc2O[C@@H]1CN(C)Cc1ccc(Oc2ccccc2)cc1	none (no result: IDH1 R132H inh)
C[C@H]1CCCCO[C@@H](CN(C)Cc2ccccc2)[C@@H](C)CN([C@@H](C)CO)C(=O)c2cc(NC(=O)Nc3ccc4c(c3)OCO4)ccc2O1	none
COc1ccccc1-c1ccc([C@@H]2[C@H]3CN(C(=O)NC4CCCC4)CCCCN3[C@H]2CO)cc1	none (no result: IDH1 R132H inh)
Cc1noc(C)c1NC(=O)Nc1cccc2c1O[C@@H](CN(C)Cc1ccncc1)[C@H](C)CN([C@H](C)CO)C2=O	none (no result: IDH1 R132H inh)
C[C@@H]1CN([C@H](C)CO)C(=O)c2cccc(NC(=O)Nc3ccc(C(F)(F)F)cc3)c2O[C@@H]1CN(C)C(=O)Nc1cccc2ccccc12	none
CSc1cccc(NC(=O)CSc2nnnn2-c2ccccc2)c1	none (no result: KDM4C inh, T cruzi growth-1)
CC(C)CC#Cc1ccc([C@@H]2[C@@H](CO)N3CCCCN(S(=O)(=O)c4ccc(F)cc4)C[C@@H]23)cc1	T cruzi growth-1 105 (no result: IDH1 R132H inh) | T cruzi growth-2 108 | T cruzi growth-3 inactive | 3T3 cytotox inactive | 3T3 cytotox 2 89
C[C@H]1CN([C@@H](C)CO)C(=O)c2cc(/C=C/c3ccccc3)cnc2O[C@@H]1CN(C)S(=O)(=O)c1ccccc1F	T cruzi growth-1 126 | T cruzi growth-2 104 | T cruzi growth-3 inactive | 3T3 cytotox inactive | 3T3 cytotox 2 37
Cc1nn(C)cc1CN(C)C(=O)c1nn2c(c1Br)NC(c1cccs1)CC2C(F)(F)F (centres undefined)	none (no result: KDM4C inh, T cruzi growth-1)
C/C=C/c1ccc([C@H]2[C@@H](CO)N3CCCCN(C(=O)Nc4ccccc4F)C[C@H]23)cc1	T cruzi growth-1 97 (no result: IDH1 R132H inh) | T cruzi growth-2 100 | T cruzi growth-3 inactive | 3T3 cytotox inactive | 3T3 cytotox 2 70
O=C(Nc1ccc(C(F)(F)F)cc1)Nc1ccc2c(c1)[C@@H]1C[C@H](CC(=O)N3CCc4ccccc4C3)O[C@@H](CO)[C@@H]1O2	T cruzi growth-1 153.0 | T cruzi growth-2 103.0 | T cruzi growth-3 113.8 | 3T3 cytotox inactive | 3T3 cytotox 2 inactive
C[C@@H]1CN([C@@H](C)CO)C(=O)c2cccc(NC(=O)NC3CCCCC3)c2O[C@@H]1CN(C)Cc1ccc(C(=O)O)cc1	none
COc1ccccc1C(=O)N(Cc1nc(-c2cccc(C)c2)no1)C(C)C	none (no result: KDM4C inh, T cruzi growth-1)
O=C(Nc1ccc(F)cc1)N1CCCCN2[C@H](CO)[C@H](c3ccc(-c4ccccc4F)cc3)[C@@H]2C1	T cruzi growth-1 114.8 (no result: IDH1 R132H inh, KDM4C inh) | T cruzi growth-2 108.3 | T cruzi growth-3 inactive | 3T3 cytotox inactive | 3T3 cytotox 2 51.9
C/C=C/c1ccc2c(c1)O[C@H](CN(C)S(C)(=O)=O)[C@@H](C)CN([C@H](C)CO)S2(=O)=O	none
C[C@@H]1CCCCO[C@@H](CN(C)Cc2ccc(C(=O)O)cc2)[C@H](C)CN([C@@H](C)CO)C(=O)c2cc(N(C)C)ccc2O1	none
